The values below come from ChEMBL document CHEMBL1154352, “Toll-like receptor 7 selective synthetic oligoribonucleotide agonists: synthesis and structure-activity relationship studies” (J Med Chem, 2009).

Activity calls are given as the source filed them. The rule behind the calls is not given here.

For series [1], the system named is Splenocyte. The experiment in a line: Immunomodulatory activity in C57BL/6 mouse splenocytes bearing TLR7 receptor assessed as IL6 release at 100 ug/ml after 24 hrs by ELISA. It counts as functional, cell-based. A digest of the protocol: (§1)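 C57BL/6 splenocytes in RPMI 1640 with 10% FBS, penicillin/streptomycin, 2 mM L-glutamine, plated at 5 × 10^6 cells/mL; compounds in PBS added, 37 °C for 24 h. Supernatant IL-12 and IL-6 by ELISA; representative of three independent experiments.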
In general terms: An ELISA detects its analyte on a solid surface through an enzyme-linked reagent.

In series [2] the test system is Splenocyte. In words: Immunomodulatory activity in C57BL/6 mouse splenocytes bearing TLR7 receptor assessed as IL12 release at 100 ug/ml after 24 hrs by ELISA. It counts as functional, cell-based. Put shortly: as §1
Series [3] has as its target T1, Toll-like receptor 8 (Homo sapiens) (UniProt Q9NR97).
T1 sequence (whole entry): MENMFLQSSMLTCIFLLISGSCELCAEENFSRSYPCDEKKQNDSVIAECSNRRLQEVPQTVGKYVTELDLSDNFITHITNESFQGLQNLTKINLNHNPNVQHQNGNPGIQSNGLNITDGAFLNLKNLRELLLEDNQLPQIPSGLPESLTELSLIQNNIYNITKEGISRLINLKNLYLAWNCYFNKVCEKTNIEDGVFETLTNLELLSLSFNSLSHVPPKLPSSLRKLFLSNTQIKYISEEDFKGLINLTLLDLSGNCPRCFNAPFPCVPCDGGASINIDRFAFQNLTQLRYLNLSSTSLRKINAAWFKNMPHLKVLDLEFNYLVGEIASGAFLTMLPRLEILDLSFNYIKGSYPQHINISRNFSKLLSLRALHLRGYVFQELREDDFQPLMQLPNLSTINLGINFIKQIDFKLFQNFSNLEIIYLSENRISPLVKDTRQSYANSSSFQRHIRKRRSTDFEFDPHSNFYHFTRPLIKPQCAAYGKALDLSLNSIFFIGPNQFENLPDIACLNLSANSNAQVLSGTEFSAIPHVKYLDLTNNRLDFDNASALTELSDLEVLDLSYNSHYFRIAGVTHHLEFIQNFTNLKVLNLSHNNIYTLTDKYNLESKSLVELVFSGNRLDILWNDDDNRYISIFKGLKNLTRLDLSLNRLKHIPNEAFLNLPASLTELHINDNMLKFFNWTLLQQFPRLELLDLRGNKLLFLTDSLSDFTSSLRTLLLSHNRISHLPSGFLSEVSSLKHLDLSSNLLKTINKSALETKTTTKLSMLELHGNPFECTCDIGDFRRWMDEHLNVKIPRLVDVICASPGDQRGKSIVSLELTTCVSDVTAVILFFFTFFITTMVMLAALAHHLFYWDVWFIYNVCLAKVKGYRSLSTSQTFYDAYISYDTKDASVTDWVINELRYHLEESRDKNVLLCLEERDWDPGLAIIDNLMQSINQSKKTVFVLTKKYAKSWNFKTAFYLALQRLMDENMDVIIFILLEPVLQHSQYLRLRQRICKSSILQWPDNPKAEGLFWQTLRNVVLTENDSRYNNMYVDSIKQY
In words: Activation of human TLR8 expressed in HEK293XL assessed as fold induction of NF-kappaB activity at 50 ug/ml after 18 hrs by reporter gene assay relative to control. Put shortly:
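HEK293 cells stably expressing human TLR7 or TLR8, transiently transfected with SEAP reporter plasmid; medium replaced, SIMRA compounds added, 18 h incubation. Supernatant SEAP measured by QuantiBlue; expressed as fold increase in NF-κB activity over PBS control. Tabulated data at 50 μg/mL, representative of three independent experiments.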

The target in series [4] is T2, Toll-like receptor 9 (Mus musculus) (UniProt Q9EQU3).
T2 sequence (whole entry): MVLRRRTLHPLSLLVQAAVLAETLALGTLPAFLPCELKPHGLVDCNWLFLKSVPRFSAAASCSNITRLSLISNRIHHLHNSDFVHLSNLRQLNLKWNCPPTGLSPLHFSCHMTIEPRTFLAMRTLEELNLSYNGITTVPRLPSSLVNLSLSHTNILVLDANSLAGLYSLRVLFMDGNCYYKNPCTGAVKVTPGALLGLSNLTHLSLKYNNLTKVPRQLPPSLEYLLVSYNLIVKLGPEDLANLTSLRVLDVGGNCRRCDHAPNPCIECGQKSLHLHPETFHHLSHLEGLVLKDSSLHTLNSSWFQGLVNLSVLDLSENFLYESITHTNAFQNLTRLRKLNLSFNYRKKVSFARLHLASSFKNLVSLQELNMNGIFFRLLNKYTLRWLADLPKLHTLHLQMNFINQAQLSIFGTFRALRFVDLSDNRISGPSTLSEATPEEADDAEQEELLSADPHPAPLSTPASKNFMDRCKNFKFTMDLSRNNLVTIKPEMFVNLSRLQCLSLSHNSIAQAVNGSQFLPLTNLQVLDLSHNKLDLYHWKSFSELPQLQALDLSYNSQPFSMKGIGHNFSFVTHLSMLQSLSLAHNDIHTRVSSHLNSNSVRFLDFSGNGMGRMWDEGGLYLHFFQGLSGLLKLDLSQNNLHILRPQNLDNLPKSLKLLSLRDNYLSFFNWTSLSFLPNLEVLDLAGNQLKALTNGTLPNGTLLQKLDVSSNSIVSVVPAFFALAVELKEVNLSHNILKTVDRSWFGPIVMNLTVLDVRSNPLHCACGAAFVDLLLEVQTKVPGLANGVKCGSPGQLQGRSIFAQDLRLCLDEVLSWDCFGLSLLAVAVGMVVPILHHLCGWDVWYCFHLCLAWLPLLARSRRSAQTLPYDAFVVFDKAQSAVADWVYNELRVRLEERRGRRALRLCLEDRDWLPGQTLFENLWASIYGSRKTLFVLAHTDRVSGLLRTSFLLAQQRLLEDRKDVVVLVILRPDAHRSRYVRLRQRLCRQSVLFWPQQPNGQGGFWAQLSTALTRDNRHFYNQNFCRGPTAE
In words: Activation of mouse TLR9 expressed in HEK293 assessed as induction of NF-kappaB activity reporter gene assay. It counts as cell-based. For orientation: A reporter such as luciferase makes a cellular process visible.

The nature of series [5]: Metabolic stability in human serum assessed as full length product remaining after 10 mins by HPLC. The format is ADME, cell-free. The conditions noted are these: read-out: Stability. A digest of the protocol: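 About 0.5 A260 units compound in 1% human serum in PBS, 37 °C; aliquot taken at 10 min, analysed by anion-exchange HPLC for percent intact full-length product.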

Series [6] has as its target Toll-like receptor 3 (Homo sapiens) (UniProt O15455). The experiment in a line: Activation of human TLR3 expressed in HEK293 assessed as induction of NF-kappaB activity reporter gene assay. The format is cell-based.

Sequence of Toll-like receptor 3 (Homo sapiens) (O15455 whole entry): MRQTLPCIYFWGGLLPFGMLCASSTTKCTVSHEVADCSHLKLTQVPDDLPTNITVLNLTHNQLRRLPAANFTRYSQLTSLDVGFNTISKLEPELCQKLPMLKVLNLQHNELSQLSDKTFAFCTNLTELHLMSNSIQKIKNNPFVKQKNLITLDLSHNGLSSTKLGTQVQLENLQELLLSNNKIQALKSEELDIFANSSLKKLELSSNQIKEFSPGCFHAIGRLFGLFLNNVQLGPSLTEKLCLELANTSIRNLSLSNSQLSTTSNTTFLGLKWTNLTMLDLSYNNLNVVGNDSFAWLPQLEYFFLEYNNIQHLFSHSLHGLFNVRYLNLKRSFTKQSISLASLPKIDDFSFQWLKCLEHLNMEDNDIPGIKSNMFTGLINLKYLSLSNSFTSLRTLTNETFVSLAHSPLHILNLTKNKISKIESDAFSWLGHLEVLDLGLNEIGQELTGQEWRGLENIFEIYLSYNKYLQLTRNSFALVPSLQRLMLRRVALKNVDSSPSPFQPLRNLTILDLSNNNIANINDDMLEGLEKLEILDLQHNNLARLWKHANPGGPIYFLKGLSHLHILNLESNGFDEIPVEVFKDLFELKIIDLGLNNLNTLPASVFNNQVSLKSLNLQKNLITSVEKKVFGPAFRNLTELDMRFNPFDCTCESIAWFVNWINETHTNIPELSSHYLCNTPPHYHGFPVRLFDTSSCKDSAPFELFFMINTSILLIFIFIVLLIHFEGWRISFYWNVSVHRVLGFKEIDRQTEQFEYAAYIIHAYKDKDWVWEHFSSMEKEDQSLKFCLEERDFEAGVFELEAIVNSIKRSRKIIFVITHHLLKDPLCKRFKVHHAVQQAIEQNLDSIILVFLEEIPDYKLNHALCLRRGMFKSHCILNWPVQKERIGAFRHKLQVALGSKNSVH

Regarding `Nc1ccn([C@@H]2O[C@H](COP(=O)(S)O[C@H]3[C@@H](O)[C@H](n4ccc5c(=O)[nH]c(N)nc54)O[C@@H]3COP(=O)(S)O[C@H]3[C@@H](O)[C@H](n4cnc5c(N)ncnc54)O[C@@H]3COP(=O)(S)O[C@H]3[C@@H](O)[C@H](n4cnc5c(N)ncnc54)O[C@@H]3COP(=O)(S)O[C@H]3[C@@H](O)[C@H](n4ccc5c(=O)[nH]c(N)nc54)O[C@@H]3COP(=O)(S)O[C@H]3[C@@H](O)[C@H](n4ccc(=O)[nH]c4=O)O[C@@H]3COP(=O)(S)O[C@H]3[C@@H](O)[C@H](n4ccc(=O)[nH]c4=O)O[C@@H]3COP(=O)(S)O[C@H]3[C@@H](O)[C@H](n4cnc5c(N)ncnc54)O[C@@H]3COP(=O)(S)O[C@H]3[C@@H](O)[C@H](n4cnc5c(N)ncnc54)O[C@@H]3CO)[C@@H](OP(=O)(S)OC[C@H]3O[C@@H](n4ccc(=O)[nH]c4=O)[C@H](O)[C@@H]3OP(=O)(S)OC[C@H]3O[C@@H](n4ccc5c(=O)[nH]c(N)nc54)[C@H](O)[C@@H]3OP(=O)(S)OCC(O)COP(=O)(S)O[C@H]3[C@@H](O)[C@H](n4ccc5c(=O)[nH]c(N)nc54)O[C@@H]3COP(=O)(S)O[C@H]3[C@@H](O)[C@H](n4ccc(=O)[nH]c4=O)O[C@@H]3COP(=O)(S)O[C@H]3[C@@H](O)[C@H](n4ccc(N)nc4=O)O[C@@H]3COP(=O)(S)O[C@H]3[C@@H](O)[C@H](n4ccc5c(=O)[nH]c(N)nc54)O[C@@H]3COP(=O)(S)O[C@H]3[C@@H](O)[C@H](n4cnc5c(N)ncnc54)O[C@@H]3COP(=O)(S)O[C@H]3[C@@H](O)[C@H](n4cnc5c(N)ncnc54)O[C@@H]3COP(=O)(S)O[C@H]3[C@@H](O)[C@H](n4ccc5c(=O)[nH]c(N)nc54)O[C@@H]3COP(=O)(S)O[C@H]3[C@@H](O)[C@H](n4ccc(=O)[nH]c4=O)O[C@@H]3COP(=O)(S)O[C@H]3[C@@H](O)[C@H](n4ccc(=O)[nH]c4=O)O[C@@H]3COP(=O)(S)O[C@H]3[C@@H](O)[C@H](n4cnc5c(N)ncnc54)O[C@@H]3COP(=O)(S)O[C@H]3[C@@H](O)[C@H](n4cnc5c(N)ncnc54)O[C@@H]3CO)[C@H]2O)c(=O)n1` (some centres not stated), the outcome in the series with Splenocyte [1] and in the series on Splenocyte [2] was Active. Moreover, the fold change (FC) in series [3] is 0.7. Further, the outcome in series [4] and in series [6] was inactive. Further, the remaining at 10 min in series [5] came to 76%.

Turning to `Nc1ccn([C@@H]2O[C@H](COP(=O)(S)O[C@H]3[C@@H](O)[C@H](n4cnc5c(N)ncnc54)O[C@@H]3CO)[C@@H](OP(=O)(S)OC[C@H]3O[C@@H](n4ccc(=O)[nH]c4=O)[C@H](O)[C@@H]3OP(=O)(S)OC[C@H]3O[C@@H](n4ccc(=O)[nH]c4=O)[C@H](O)[C@@H]3OP(=O)(S)OC[C@H]3O[C@@H](n4ccc5c(=O)[nH]c(N)nc54)[C@H](O)[C@@H]3OP(=O)(S)OC[C@H]3O[C@@H](n4cnc5c(N)ncnc54)[C@H](O)[C@@H]3OP(=O)(S)OC[C@H]3O[C@@H](n4cnc5c(N)ncnc54)[C@H](O)[C@@H]3OP(=O)(S)OC[C@H]3O[C@@H](n4ccc(N)nc4=O)[C@H](O)[C@@H]3OP(=O)(S)OC[C@H]3O[C@@H](n4ccc(=O)[nH]c4=O)[C@H](O)[C@@H]3OP(=O)(S)OC[C@H]3O[C@@H](n4ccc(=O)[nH]c4=O)[C@H](O)[C@@H]3OP(=O)(S)OC[C@H]3O[C@@H](n4ccc5c(=O)[nH]c(N)nc54)[C@H](O)[C@@H]3OP(=O)(S)OCC(O)COP(=O)(S)O[C@H]3[C@@H](O)[C@H](n4ccc5c(=O)[nH]c(N)nc54)O[C@@H]3COP(=O)(S)O[C@H]3[C@@H](O)[C@H](n4ccc(=O)[nH]c4=O)O[C@@H]3COP(=O)(S)O[C@H]3[C@@H](O)[C@H](n4ccc(=O)[nH]c4=O)O[C@@H]3COP(=O)(S)O[C@H]3[C@@H](O)[C@H](n4ccc(N)nc4=O)O[C@@H]3COP(=O)(S)O[C@H]3[C@@H](O)[C@H](n4cnc5c(N)ncnc54)O[C@@H]3COP(=O)(S)O[C@H]3[C@@H](O)[C@H](n4cnc5c(N)ncnc54)O[C@@H]3COP(=O)(S)O[C@H]3[C@@H](O)[C@H](n4ccc5c(=O)[nH]c(N)nc54)O[C@@H]3COP(=O)(S)O[C@H]3[C@@H](O)[C@H](n4ccc(=O)[nH]c4=O)O[C@@H]3COP(=O)(S)O[C@H]3[C@@H](O)[C@H](n4ccc(=O)[nH]c4=O)O[C@@H]3COP(=O)(S)O[C@H]3[C@@H](O)[C@H](n4ccc(N)nc4=O)O[C@@H]3COP(=O)(S)O[C@H]3[C@@H](O)[C@H](n4cnc5c(N)ncnc54)O[C@@H]3CO)[C@H]2O)c(=O)n1` (some centres not stated), the result in the series on Splenocyte [1] and in the series with Splenocyte [2] was Active. Further, in series [3], the fold change (FC) worked out at 4.9. Further, the result in series [4] and in series [6] was inactive. The remaining at 10 min in series [5] worked out at 84%.
